The target of assay [1] is T1, 3-hydroxy-3-methylglutaryl-coenzyme A reductase (Rattus norvegicus) (UniProt P51639).
T1 sequence (whole entry): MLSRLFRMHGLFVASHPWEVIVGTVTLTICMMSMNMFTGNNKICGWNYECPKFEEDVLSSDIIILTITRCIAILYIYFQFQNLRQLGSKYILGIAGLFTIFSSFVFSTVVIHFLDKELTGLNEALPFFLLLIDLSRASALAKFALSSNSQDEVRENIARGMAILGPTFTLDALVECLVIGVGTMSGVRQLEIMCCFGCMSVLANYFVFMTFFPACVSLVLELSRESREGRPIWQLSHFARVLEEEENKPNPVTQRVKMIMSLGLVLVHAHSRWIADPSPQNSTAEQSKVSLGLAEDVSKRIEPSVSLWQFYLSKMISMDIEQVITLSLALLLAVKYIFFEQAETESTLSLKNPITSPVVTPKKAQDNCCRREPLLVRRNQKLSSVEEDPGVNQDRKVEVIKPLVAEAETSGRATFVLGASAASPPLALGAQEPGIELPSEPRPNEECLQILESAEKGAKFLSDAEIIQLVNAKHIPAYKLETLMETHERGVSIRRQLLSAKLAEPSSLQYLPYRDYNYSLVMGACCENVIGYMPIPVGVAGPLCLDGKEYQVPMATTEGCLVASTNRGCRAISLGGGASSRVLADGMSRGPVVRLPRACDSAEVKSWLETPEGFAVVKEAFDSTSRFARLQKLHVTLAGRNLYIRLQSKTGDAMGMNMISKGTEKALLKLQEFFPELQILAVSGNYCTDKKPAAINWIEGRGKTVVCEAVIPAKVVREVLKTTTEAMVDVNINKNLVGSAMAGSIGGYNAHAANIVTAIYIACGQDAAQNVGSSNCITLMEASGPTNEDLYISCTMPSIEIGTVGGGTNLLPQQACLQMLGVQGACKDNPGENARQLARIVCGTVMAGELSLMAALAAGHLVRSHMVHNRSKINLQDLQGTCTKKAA
As to the kind of experiment: Inhibitory potency against purified rat liver HMG-CoA reductase relative to compactin.

Assay [2] concerns the target T2, 3-hydroxy-3-methylglutaryl-coenzyme A reductase (Rattus norvegicus, UniProt P51639).
T2 sequence (P51639 whole entry): T1 sequence (whole entry)
As to the kind of experiment: Inhibition of solubilized partially purified rat liver HMG-CoA reductase. In outline: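 Enzyme inhibition was tested at four or five test-compound concentrations, and percentage inhibition was plotted against concentration. IC50 came from a straight line fitted to these points by least squares. The full protocol is given in part 1 of the series.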

The text below walks through data of ChEMBL document CHEMBL1123390, “3-Hydroxy-3-methylglutaryl-coenzyme A reductase inhibitors. 3. 7-(3,5-Disubstituted [1,1'-biphenyl]-2-yl)-3,5-dihydroxy-6-heptenoic acids and their lactone derivatives” (J Med Chem, 1986).

`O=C1C[C@H](O)C[C@@H](/C=C/c2c(Cl)cc(Cl)cc2-c2ccc(F)cc2)O1` (stereo in doubt; 100(+)h) [listing 1 of 2 here] showed a Relative potency in assay [1] of 280.
Take `Cc1cc(Cl)c(/C=C/[C@@H]2C[C@@H](O)CC(=O)O2)c(-c2ccc(F)c(C)c2)c1`: the IC50 in assay [2] was determined as 13 nM. The molecule further yielded a Relative potency in assay [1] of 92.
Consider `O=C1C[C@H](O)C[C@@H](/C=C/c2c(F)cc(F)cc2-c2ccc(F)cc2)O1`, for which, in assay [2], the IC50 came out at 860 nM. The Relative potency in assay [1] amounted to 3.5.
In the case of `COc1cccc(-c2cc(Cl)cc(Cl)c2/C=C/[C@@H]2C[C@@H](O)CC(=O)O2)c1`, it took 50 nM to reach half-maximal inhibition in assay [2] (IC50). In assay [1], the Relative potency amounted to 26.
`Cc1ccccc1-c1cc(Cl)cc(Cl)c1/C=C/[C@@H]1C[C@@H](O)CC(=O)O1` showed an IC50 in assay [2] of 370 nM. For the same molecule, the Relative potency in assay [1] amounted to 3.2.
`Cc1ccc(-c2cc(Cl)cc(Cl)c2/C=C/[C@@H]2C[C@@H](O)CC(=O)O2)cc1` had an IC50 in assay [2] of 190 nM. Further, in assay [1], the Relative potency was 11.
In turn, `Cc1cc(C)c(/C=C/[C@@H]2C[C@@H](O)CC(=O)O2)c(-c2ccc(F)c(C)c2)c1` (stereo in doubt; 110 (+)) [listing 1 of 2 here] yielded a Relative potency in assay [1] of 289.
Regarding `Cc1cc(C)c(/C=C/[C@@H]2C[C@@H](O)CC(=O)O2)c(-c2ccc(F)cc2)c1`, in assay [2], inhibition was half-maximal at 13 nM (IC50). Besides, in assay [1], the Relative potency came out at 96.
For `Cc1cccc(-c2cc(Cl)cc(Cl)c2/C=C/[C@@H]2C[C@@H](O)CC(=O)O2)c1` the same measures were 16 nM and 94.
For `Cc1ccc(C)c(-c2ccc(Cl)c(Cl)c2)c1/C=C/[C@@H]1C[C@@H](O)CC(=O)O1` the same measures were 13 nM and 123.
For `O=C1C[C@H](O)C[C@@H](/C=C/c2c(Cl)cc(Cl)cc2-c2cc(Cl)cc(Cl)c2)O1` the same measures were 37 nM and 78.
Turning to `Cc1cc(C)cc(-c2cc(Cl)cc(Cl)c2/C=C/[C@@H]2C[C@@H](O)CC(=O)O2)c1`, the IC50 in assay [2] was determined as 13 nM. This molecule also yielded a Relative potency in assay [1] of 115.
The matching figures for `O=C1C[C@H](O)CC(CCc2ccccc2-c2ccccc2)O1` (some centres undefined): 44000 nM and 0.44.
For `O=C1C[C@H](O)C[C@@H](/C=C/c2ccc(Cl)cc2Cl)O1`, in assay [1], the Relative potency worked out at 0.06.
Molecule `Cc1cc(C)c(/C=C/[C@@H]2C[C@@H](O)CC(=O)O2)c(-c2ccc(F)c(C)c2)c1` (stereo in doubt; 110(-)) [listing 1 of 2 here] came in with an IC50 in assay [2] of 7300 nM.
As for `Cc1cc(-c2cc(Cl)cc(C)c2/C=C/[C@@H]2C[C@@H](O)CC(=O)O2)ccc1F`, half-maximal inhibition in assay [2] (IC50) was put at 6 nM. In assay [1], the Relative potency worked out at 233.
The matching figures for `Cc1cc(C)c(/C=C/[C@@H]2C[C@@H](O)CC(=O)O2)c(-c2cc(C)c(F)c(C)c2)c1`: 10 nM and 150.
Molecule `O=C1C[C@H](O)C[C@@H](/C=C/c2c(Cl)cc(Cl)cc2CCc2ccccc2)O1` gave an IC50 in assay [2] of 430 nM. The molecule also yielded a Relative potency in assay [1] of 2.8.
In assay [2], `O=C1C[C@H](O)C[C@@H](/C=C/c2c(Cl)cc(Cl)cc2-c2ccc(F)cc2)O1` (stereo in doubt; 100(i)i) [listing 1 of 2 here] showed an IC50 of 260 nM.
Still for that read-out and setting: the value for `Cc1cc(C)c(/C=C/[C@@H]2C[C@@H](O)CC(=O)O2)c(-c2ccc(F)c(C)c2)c1` (stereo in doubt; 110) [listing 1 of 2 here] was 7 nM.
As to `O=C1C[C@H](O)C[C@@H](/C=C/c2c(Cl)cc(Cl)cc2-c2ccc(Cl)cc2)O1`, in assay [2], 36 nM corresponded to half-maximal inhibition (IC50). In assay [1], this molecule yielded a Relative potency of 58.
The matching figures for `O=C1C[C@H](O)CC(CCc2c(Cl)cc(Cl)cc2Cc2ccccc2)O1` (some centres undefined): 530 nM and 4.3.
For `Cc1cc(C)cc(-c2cc(C)cc(C)c2/C=C/[C@@H]2C[C@@H](O)CC(=O)O2)c1` the same measures were 15 nM and 80.
`CCc1cccc(-c2cc(Cl)cc(Cl)c2/C=C/[C@@H]2C[C@@H](O)CC(=O)O2)c1` had an IC50 in assay [2] of 44 nM. For the same molecule, the Relative potency in assay [1] is 30.
For `Cc1cc(C)c(CCC2C[C@@H](O)CC(=O)O2)c(-c2ccc(F)c(C)c2)c1` (some centres undefined) the same measures were 22 nM and 45.
Turning to `O=C1C[C@H](O)C[C@@H](/C=C/c2c(Cl)cc(Cl)cc2-c2ccccc2)O1`, the IC50 in assay [2] was 80 nM. The molecule further showed a Relative potency in assay [1] of 26.
Regarding `Cc1cc(C)c(/C=C/[C@@H]2C[C@@H](O)CC(=O)O2)c(-c2ccc(F)c(C)c2)c1` (stereo in doubt; 110) [listing 2 of 2 here], in assay [1], the Relative potency amounted to 171.
With `Cc1cc(C)c(/C=C/[C@@H]2C[C@@H](O)CC(=O)O2)c(-c2ccc(F)c(C)c2)c1` (stereo in doubt; 110 (+)) [listing 2 of 2 here], in assay [2], inhibition was half-maximal at 7.6 nM (IC50). This counts as single-digit nanomolar.
On to `O=C1C[C@H](O)C[C@@H](/C=C/c2c(Cl)cc(Cl)cc2-c2ccc(F)cc2)O1` (stereo in doubt; 100(i)i) [listing 2 of 2 here], for which, in assay [1], the Relative potency stood at 5.
On the same count and under the same terms, with `O=C1C[C@H](O)C[C@@H](/C=C/c2c(Cl)cc(Cl)cc2-c2ccc(F)cc2)O1` (stereo in doubt; 100) [listing 1 of 2 here] the figure was 100.
The same measure, in the same setting: the value for `O=C1C[C@H](O)C[C@@H](/C=C/c2ccccc2-c2ccccc2)O1` was 0.63.
As for `O=C1C[C@H](O)C[C@@H](/C=C/c2c(Cl)cc(Cl)cc2-c2cccc(F)c2)O1`, the IC50 in assay [2] turned out to be 70 nM. Further, the Relative potency in assay [1] came to 38.6.
In the case of `O=C1C[C@H](O)C[C@@H](/C=C/c2c(Cl)cc(Cl)cc2-c2ccc(F)cc2)O1` (stereo in doubt; 100(+)h) [listing 2 of 2 here], the IC50 in assay [2] came to 5 nM. This counts as single-digit nanomolar.
The molecule `Cc1cc(C)c(/C=C/[C@@H]2C[C@@H](O)CC(=O)O2)c(-c2ccc(F)c(C)c2)c1` (stereo in doubt; 110(-)) [listing 2 of 2 here] came in with a Relative potency in assay [1] of 0.18.
`Cc1cc(-c2cc(Cl)cc(Cl)c2/C=C/[C@@H]2C[C@@H](O)CC(=O)O2)ccc1F` yielded an IC50 in assay [2] of 29 nM. In addition, the Relative potency in assay [1] turned out to be 100.
The matching figures for `Cc1cc(C)c(/C=C/[C@@H]2C[C@@H](O)CC(=O)O2)c(-c2ccc(Cl)c(Cl)c2)c1`: 8 nM and 175.
For `Cc1cc(-c2cccc(Cl)c2/C=C/[C@@H]2C[C@@H](O)CC(=O)O2)ccc1F` the same measures were 30 nM and 40.
`O=C1C[C@H](O)C[C@@H](/C=C/c2c(Cl)cc(Cl)cc2-c2ccc(F)cc2)O1` (stereo in doubt; 100) [listing 2 of 2 here] had an IC50 in assay [2] of 24 nM.
In the case of `O=C1C[C@H](O)C[C@@H](/C=C/c2c(Cl)cc(Cl)cc2-c2ccc(Cl)c(Cl)c2)O1`, the IC50 in assay [2] was 25 nM. In addition, the Relative potency in assay [1] amounted to 116.
On to `Cc1cc(C)c(/C=C/[C@@H]2C[C@@H](O)CC(=O)O2)c(/C=C/c2ccc(Cl)cc2)c1`, for which the half-maximal inhibitory concentration (IC50) in assay [2] worked out at 630 nM. In addition, in assay [1], the Relative potency was 2.4.
For the molecule `Cc1cc(F)ccc1-c1cc(Cl)cc(Cl)c1/C=C/[C@@H]1C[C@@H](O)CC(=O)O1`, in assay [2], inhibition was half-maximal at 36 nM (IC50). The molecule further gave a Relative potency in assay [1] of 33.
On to `COc1ccc(-c2cc(Cl)cc(Cl)c2/C=C/[C@@H]2C[C@@H](O)CC(=O)O2)cc1`, for which, in assay [2], the IC50 stood at 470 nM. Also, the Relative potency in assay [1] amounted to 2.6.
As to `O=C1C[C@H](O)CC(CCc2c(Cl)cc(Cl)cc2-c2ccccc2)O1` (some centres undefined), half-maximal inhibition in assay [2] (IC50) was put at 100 nM. The molecule further had a Relative potency in assay [1] of 18.
For the molecule `Cc1cc(C)c(/C=C/[C@@H]2C[C@@H](O)CC(=O)O2)c(-c2ccc(F)c(CO)c2)c1`, half-maximal inhibition in assay [2] (IC50) required 49 nM. In assay [1], this molecule registered a Relative potency of 26.5.

One may read the IC50 as the concentration needed to halve the response being measured.
